Experimental data of several laboratories.
Compare with care: the assays were run in different laboratories.
Target: Interleukin-1 receptor-associated kinase 1 (IRAK1, Homo sapiens, UniProt P51617)

SMILES | read-out | action | technique | tested at | measurement | result
Cc1ccc(C(=O)Nc2ccc(CN3CCN(C)CC3)c(C(F)(F)F)c2)cc1C#Cc1cnc2cccnn12 | enzyme activity | inhibitor | – | 23.5 nM | remaining activity | 54%
COc1ccc2c(c1)O[C@H](c1ccc(OC)c(OC)c1)C[C@@H]2NC(=O)C1(c2ccc3c(c2)OC(F)(F)O3)CC1 | cell-free assay | – | competition with immobilised ligand | 1 µM | remaining binding | 93%
CCN(CC)CCNC(=O)c1c(C)[nH]c(/C=C2\C(=O)Nc3ccc(F)cc32)c1C | enzyme activity | inhibitor | – | 0.3 µM | inhibition | 31%
COc1cccc2c(NCc3ccccc3)nc(-n3c(N)nc4ccccc43)nc12 | target engagement in cells | inhibitor | chemoproteomics | 20 mM | inhibition | -2.2%
CNC(=O)Nc1ccc2c(c1)[C@@]1(CC2)OC(=O)N(CC(=O)N(Cc2ccc(F)cc2)[C@@H](C)C(F)(F)F)C1=O | cell-free assay | – | competition with immobilised ligand | 1 µM | remaining binding | 88%
COc1cc(Nc2cnc(C#N)c(O[C@H](C)CN(C)C)n2)ncc1-c1cnn(C)c1 | enzyme activity | inhibitor | radiometric | 10 µM | remaining activity | 9%
CC(=O)N1CCC(c2ccc(C(=O)NC3=NCCN3)cc2C(F)(F)F)CC1 | cell-free assay | – | competition with immobilised ligand | 1 µM | remaining binding | 78%
Cc1ccc(NC(=O)c2ccc(C)c(C(F)(F)F)c2)cc1C#Cc1nn(C2CCC(O)CC2)c2ncnc(N)c12 (centres unmarked) | cell-free assay | – | – | 10 µM | remaining signal | 30%
FC(F)(F)Oc1cccc(-c2cnc3ccc(-c4ccncc4)nn23)c1 | enzyme activity | inhibitor | radiometric | 5 µM | activity vs control | 24%
Cc1cnc(NC2CCOCC2)nc1-n1cnc(C(=O)NC(CN)c2cc(F)cc(Cl)c2)c1 (centres unmarked) | enzyme activity | inhibitor | radiometric | 1 µM | remaining activity | 101%
CC(C)(C)c1nc2c(s1)c1nc(N)ncc1c1ccc(NS(=O)(=O)c3c(F)cccc3F)c(F)c12 | enzyme activity | inhibitor | radiometric | 1 µM | remaining activity | 90%
Cc1nc(Cc2cccc(C(F)(F)F)c2)sc1-c1ccc(C(N)=O)nc1 | cell-free assay | – | competition with immobilised ligand | 1 µM | remaining binding | 100%
COc1cc(-c2cc(-c3ccc(N4CCNCC4)cc3)cnc2C)cc(OC)c1OC | enzyme activity | inhibitor | – | 0.1 µM | inhibition | 2%
CS(=O)(=O)c1cc(C2(NC(=O)c3cncc4c3cnn4-c3ccc(F)cc3)CC2)ccn1 | cell-free assay | – | competition with immobilised ligand | 1 µM | remaining binding | 87%
CN(C)C1CCN(CC#Cc2nn(C3CCCC3)c3nc(NCc4ccccc4)ncc23)C1 (centres unmarked) | enzyme activity | inhibitor | FRET | 0.1 µM | inhibition | 6%
Cc1sc(C(=O)NC2COC2)cc1-n1cc(NC(=O)Nc2c(F)cccc2Cl)cn1 | enzyme activity | inhibitor | – | 10 µM | remaining activity | 79.9%
NS(=O)(=O)c1cc(NC(=O)C2(c3ccccc3Cl)CC2)ccc1Oc1cccc(Cl)c1 | cell-free assay | – | competition with immobilised ligand | 1 µM | remaining binding | 79%
Cc1ccc(Nc2nccc(N(C)c3ccc4c(C)n(C)nc4c3)n2)cc1S(N)(=O)=O | enzyme activity | inhibitor | – | 0.3 µM | inhibition | -6%
COc1cc(/C=C/C(=O)CC(=O)/C=C/c2ccc(O)c(OC)c2)ccc1O | enzyme activity | inhibitor | – | 1 µM | activity vs control | 97%
CCCS(=O)(=O)Nc1ccc(F)c(C(=O)c2c[nH]c3ncc(-c4ccc(Cl)cc4)cc23)c1F | enzyme activity | inhibitor | – | 1 µM | inhibition | < 10%
CCCCNc1ncc2c(-c3ccc(F)cc3)nn(C[C@H]3CC[C@H](N)CC3)c2n1 | target engagement in cells | inhibitor | chemoproteomics | 20 mM | inhibition | 51.5%
N#CCCc1ccc2c(c1)-c1[nH]c3ccc([N+](=O)[O-])cc3c1CC(=O)N2 | cell-free assay | – | – | 0.5 µM | remaining signal | 74.9%
COCCOc1nc(-c2ccc(Cl)nc2)nc2c1CN(C(=O)c1ncn3ccccc13)CC2 | cell-free assay | – | competition with immobilised ligand | 0.1 µM | remaining binding | 100%
CNC(=O)c1cc(Oc2ccc(NC(=O)Nc3ccc(Cl)c(C(F)(F)F)c3)cc2)ccn1 | enzyme activity | inhibitor | – | 0.3 µM | inhibition | -4%
Oc1cccc(-c2nc(N3CCOCC3)c3oc4ncccc4c3n2)c1 | cell-free assay | – | – | 0.5 µM | remaining signal | 84.2%
COc1cc2nccc(Oc3ccc(NC(=O)c4c5n(n(-c6ccc(F)cc6)c4=O)CCCC5)cc3)c2cc1OC | enzyme activity | inhibitor | – | 0.1 µM | inhibition | -7%
COc1ccc(COc2ccc(Cc3cnc(N)nc3N)cc2OC)cc1 | cell-free assay | – | – | 0.5 µM | remaining signal | 123%
C=CC(=O)Nc1cc(Nc2nccc(Nc3cc(Cl)c(F)cc3C(C)(C)O)n2)c(OC)cc1N1CC[C@@H](N(C)C)C1 | enzyme activity | inhibitor | – | 1 µM | inhibition | 11%
Cc1nc(N2CC[C@@H](O)C2)ncc1-c1cc(C(F)(F)F)cc2[nH]ncc12 | binding | – | competition with immobilised ligand | 1 µM | remaining binding | 100%
